Assay results as given in ChEMBL document CHEMBL3525979, “Combined contributions of impaired hepatic CYP2C11 and intestinal breast cancer resistance protein activities and expression to increased oral glibenclamide exposure in rats with streptozotocin-induced diabetes mellitus” (Drug Metab Dispos, 2012).

How the values were obtained:
Liver microsome [1] = assay: Drug metabolism in streptozotocin-induced diabetes mellitus Sprague-Dawley rat liver microsomes assessed as compound level at 4 uM after 60 mins (reference value: 2.0 +/- 0.13 ug/ml); format: ADME; details: 1 h
[2] = Drug excretion in normal Sprague-Dawley rat urine at 10 mg/kg, po by HPLC method; format: ADME, organism-based; design: dose 10 mg/kg, route oral; details: read-out: Drug excretion
Summary of the method: (§1)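 STZ-diabetic (65 mg/kg i.p.), insulin-treated or control rats were dosed with GLB 10 mg/kg orally on day 35 after overnight fast. Urine and feces were collected in metabolic cages at 6-h intervals to 36 h. For bile, the common bile duct was cannulated under pentobarbital and bile collected to 12 h. GLB measured by HPLC-fluorescence and expressed as % of dose.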

[3] = Mean residence time in Sprague-Dawley rat model of streptozotocin-induced diabetes mellitus at 10 mg/kg, po by HPLC method; format: ADME, organism-based; design: dose 10 mg/kg, route oral; details: in vivo
Summary of the method: (§2)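 Sprague-Dawley rats: diabetes induced by STZ 65 mg/kg i.p. in citrate buffer pH 4.5 (fasting glucose >11.1 mM at day 7). Insulin group received protamine zinc insulin 5 U/kg s.c. twice daily for 4 weeks. On day 35, overnight-fasted rats got GLB 10 mg/kg orally in 0.5% CMC-Na. Plasma GLB measured by HPLC with fluorescence detection (ex 308/em 360 nm). Non-compartmental analysis; n=6-7.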

[4] = Half life in streptozotocin-induced diabetes mellitus Sprague-Dawley rat liver microsomes at 4 uM after 60 mins; format: ADME
Summary of the method: (§3)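 Liver microsomes (0.5 mg/mL protein) from control, STZ-diabetic or insulin-treated diabetic rats, 0.01 M phosphate buffer pH 7.4, 4 μM GLB (methanol <1%); 5 min preincubation at 37 °C, started with NADPH regenerating system. Stopped with 1 M HCl at 0, 5, 15, 30, 45, 60 min. GLB depletion measured by HPLC-fluorescence. AUC by linear trapezoid; Clapp = initial dose/AUC0-t; t1/2 = 0.693/terminal slope. Triplicate incubations; 4-5 rats.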

[5] = Terminal elimination half life in Sprague-Dawley rat model of streptozotocin-induced diabetes mellitus at 10 mg/kg, po by HPLC method; format: ADME, organism-based; design: dose 10 mg/kg, route oral; details: in vivo, read-out: beta t1/2 (converted)
Summary of the method: (§4)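 Rats given STZ 65 mg/kg i.p. in citrate buffer pH 4.5 (controls got buffer); diabetic if fasting glucose >11.1 mM at day 7; insulin group got protamine zinc insulin 5 U/kg s.c. twice daily for 4 weeks. On day 35, overnight-fasted rats dosed orally with 10 mg/kg in 0.5% CMC-Na; plasma by ethyl acetate extraction, HPLC fluorescence (ex 308/em 360 nm); non-compartmental analysis; n=6-7, mean ± S.D.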

Liver microsome [6] = assay: Apparent hepatic clearance in insulin treated streptozotocin-induced diabetes mellitus Sprague-Dawley rat liver microsomes assessed per mg protein at 4 uM after 60 mins; format: ADME; details: 1 h; summary of the method: as §3
[7] = AUC (0 to infinity) in insulin treated Sprague-Dawley rat model of streptozotocin-induced diabetes mellitus at 10 mg/kg, po by HPLC method; format: ADME, organism-based; design: dose 10 mg/kg, route oral, time infinity; details: in vivo; summary of the method: as §2
[8] = AUC (0 to t) in insulin treated Sprague-Dawley rat model of streptozotocin-induced diabetes mellitus at 10 mg/kg, po by HPLC method; format: ADME, organism-based; design: dose 10 mg/kg, route oral; details: in vivo; summary of the method: as §2
[9] = Cmax in normal Sprague-Dawley rat at 10 mg/kg, po by HPLC method; format: ADME, organism-based; design: dose 10 mg/kg, route oral; details: in vivo; summary of the method: as §2
[10] = Mean residence time in normal Sprague-Dawley rat at 10 mg/kg, po by HPLC method; format: ADME, organism-based; design: dose 10 mg/kg, route oral; details: in vivo; summary of the method: as §2
Jejunum = assay: Drug absorption in normal Sprague-Dawley rat jejunum assessed as 200 uM BCRP inhibitor novobiocin-mediated increase in apparent effective permeability at 10 ug/ml measured at 45 mins of perfusion; format: ADME, tissue-based; design: scale not given: the % may be the effect or the level left; details: 0.75 h
Summary of the method: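 Normal rats underwent in situ single-pass jejunal perfusion: saline preperfusion at 0.2 mL/min, 37 °C, for 20 min, then K-H buffer with GLB 10 μg/mL with or without novobiocin 50 or 200 μM. Effluent was collected every 15 min. Peff (cm/min) was calculated from GLB loss and the absorptive area of the segment; n=5.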

[11] = Drug excretion in urine of insulin treated Sprague-Dawley rat model of streptozotocin-induced diabetes mellitus at 10 mg/kg, po by HPLC method; format: ADME, organism-based; design: dose 10 mg/kg, route oral; details: read-out: Drug excretion; summary of the method: as §1
[12] = Apparent oral volume of distribution in Sprague-Dawley rat model of streptozotocin-induced diabetes mellitus at 10 mg/kg, po by HPLC method; format: ADME, organism-based; design: dose 10 mg/kg, route oral; details: in vivo; summary of the method: as §2
Liver microsome [13] = assay: Drug metabolism in normal Sprague-Dawley rat liver microsomes assessed as compound level at 4 uM after 60 mins (reference value: 2.06 +/- 0.12 ug/ml); format: ADME; details: 1 h
[14] = Oral clearance in Sprague-Dawley rat model of streptozotocin-induced diabetes mellitus at 10 mg/kg, po by HPLC method; format: ADME, organism-based; design: dose 10 mg/kg, route oral; details: in vivo; summary of the method: as §2
[15] = Apparent oral volume of distribution in insulin treated Sprague-Dawley rat model of streptozotocin-induced diabetes mellitus at 10 mg/kg, po by HPLC method; format: ADME, organism-based; design: dose 10 mg/kg, route oral; details: in vivo; summary of the method: as §2
[16] = Tmax in normal Sprague-Dawley rat at 10 mg/kg, po by HPLC method; format: ADME, organism-based; design: dose 10 mg/kg, route oral; details: in vivo; summary of the method: as §4
[17] = AUC (0 to 60 mins) in normal Sprague-Dawley rat liver microsomes at 4 uM after 60 mins; format: ADME; design: time < 1 hr, dose 4 uM; summary of the method: as §3
[18] = Drug excretion in bile of Sprague-Dawley rat model of streptozotocin-induced diabetes mellitus at 10 mg/kg, po by HPLC method; format: ADME, organism-based; design: dose 10 mg/kg, route oral; details: read-out: Drug excretion; summary of the method: as §1
Liver microsome [19] = assay: Apparent hepatic clearance in normal Sprague-Dawley rat liver microsomes assessed per mg protein at 4 uM after 60 mins; format: ADME; details: 1 h; summary of the method: as §3
[20] = Drug excretion in normal Sprague-Dawley rat bile at 10 mg/kg, po by HPLC method; format: ADME, organism-based; design: dose 10 mg/kg, route oral; details: read-out: Drug excretion; summary of the method: as §1
[21] = Tmax in Sprague-Dawley rat model of streptozotocin-induced diabetes mellitus at 10 mg/kg, po by HPLC method; format: ADME, organism-based; design: dose 10 mg/kg, route oral; details: in vivo; summary of the method: as §4
[22] = Terminal elimination half life in normal Sprague-Dawley rat at 10 mg/kg, po by HPLC method; format: ADME, organism-based; design: dose 10 mg/kg, route oral; details: in vivo, read-out: beta t1/2 (converted); summary of the method: as §4
[23] = AUC (0 to 60 mins) in insulin treated streptozotocin-induced diabetes mellitus Sprague-Dawley rat liver microsomes at 4 uM after 60 mins; format: ADME; design: dose 4 uM, time < 1 hr; summary of the method: as §3
[24] = AUC (0 to infinity) in Sprague-Dawley rat model of streptozotocin-induced diabetes mellitus at 10 mg/kg, po by HPLC method; format: ADME, organism-based; design: time infinity, dose 10 mg/kg, route oral; details: in vivo; summary of the method: as §2

For COc1ccc(Cl)cc1C(=O)NCCc1ccc(S(=O)(=O)NC(=O)NC2CCCCC2)cc1 [GLYBURIDE], which Drug uptake (Liver microsome [1]) is on record?
Its Drug uptake is 0.52 µg/mL.

And the dose excreted [2]?
Its dose excreted is 0.0042%.

And the MRT [3]?
The MRT was 9.28 h.

What about the half-life at 4 µM [4] of the same molecule?
The half-life at 4 µM was 0.526 h.

And the half-life [5]?
The half-life was 5.11 h.

What about the CLH(app) (Liver microsome [6]) of the same molecule?
The CLH(app) was 176 µL/min/mg.

And the AUC(0-inf) [7]?
Its AUC(0-inf) is 3000 ng·h/mL.

What about the AUC(0-t) [8] of the same molecule?
The AUC(0-t) was 2380 ng·h/mL.

And the Cmax [9]?
Its Cmax is 350 ng/mL.

And the MRT [10]?
The MRT was 7.23 h.

What about the Activity (Jejunum) of the same molecule?
Its Activity is 25%.

And the dose excreted [11]?
The dose excreted was 0.019%.

And the Vd/F [12]?
The Vd/F was 6.36 L/kg.

And the Drug uptake (Liver microsome [13])?
The Drug uptake was 0.07 µg/mL.

What about the CL/F [14] of the same molecule?
Its CL/F is 12 mL/min/kg.

And the Vd/F [15]?
The Vd/F was 36.8 L/kg.

What about the Tmax [16] of the same molecule?
The Tmax was 1.5 h.

What about the AUC(0-t) at 1 h, 4 µM [17] of the same molecule?
The AUC(0-t) at 1 h, 4 µM was 307 ng·h/mL.

What about the dose excreted [18] of the same molecule?
The dose excreted was 0.097%.

And the CLH(app) (Liver microsome [19])?
Its CLH(app) is 205 µL/min/mg.

What about the dose excreted [20] of the same molecule?
The dose excreted was 0.01%.

What about the Tmax [21] of the same molecule?
Its Tmax is 7.2 h.

What about the half-life [22] of the same molecule?
The half-life was 4.55 h.

And the AUC(0-t) at 1 h, 4 µM [23]?
Its AUC(0-t) at 1 h, 4 µM is 357 ng·h/mL.

What about the AUC(0-inf) [24] of the same molecule?
The AUC(0-inf) was 15200 ng·h/mL.
